This is an account of results in ChEMBL document CHEMBL4145447, “4-arylamidobenzyl substituted 5-bromomethylene-2(5H)-furanones for chronic bacterial infection” (Eur J Med Chem, 2018).

The test system of data set [1] is Mus musculus. The data set can be described thus: Anti-inflammatory activity in LPS-induced sepsis shock mouse model assessed as survival rate at 20 mg/kg, iv pretreated daily for 5 days followed LPS treatment on day 5 at 1 hr post last dose and measured after 7 days relative to control. Type of data set: functional. The method, boiled down:
(§1)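 Male SPF mice, randomly grouped, dosed i.v. with compound dissolved in DMSO and diluted in physiological saline; vehicle group given a similar volume. LPS was injected on day 5, 1 h after the last administration. Survival was recorded every 12 h for 7 days after LPS, with 11 animals per group per figure legend.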

Data set [2] has as its system RAW264.7. Briefly: Anti-inflammatory activity in mouse RAW264.7 cells assessed as inhibition of LPS-induced TNF-alpha production by measuring TNF-alpha level at 10 uM preincubated for 2 hrs followed by LPS stimulation and measured after 6 hrs by ELISA (reference value: 11922 +/- 628.4 pg/ml). Type of data set: functional. Background: In an ELISA, binding on a coated surface is turned into a signal by an enzyme label.

Data set [3] can be described thus: Cytotoxicity against mouse RAW264.7 cells assessed as cell viability at 10 uM after 48 hrs by MTT assay relative to control. Type of data set: cell-based. To be noted: read-out: Activity. The method, boiled down: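 MTT viability: RAW264.7 cells (4 × 10^4/well) in DMEM + 10% FBS exposed to compounds diluted in DMEM for 48 h. MTT 0.5 mg/mL added for 4 h in the dark, formazan dissolved in DMSO, read at 570 nm. Viability = treated/medium-only control × 100; three independent experiments.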

For data set [4], the system named is RAW264.7. Briefly: Anti-inflammatory activity in mouse RAW264.7 cells assessed as inhibition of LPS-induced TNF-alpha production by measuring TNF-alpha level at 10 uM preincubated for 2 hrs followed by LPS stimulation and measured after 12 hrs by ELISA (reference value: 21561.3 +/- 857 pg/ml). Type of data set: functional.
In data set [5] the test system is Mus musculus. Briefly: Anti-inflammatory activity in LPS-induced sepsis shock mouse model assessed as survival rate at 5 mg/kg, iv pretreated daily for 5 days followed LPS treatment on day 5 at 1 hr post last dose and measured after 7 days relative to control. Type of data set: functional. A digest of the protocol: as §1
Data set [6] addresses T1, Anthranilate--CoA ligase (Pseudomonas aeruginosa (strain ATCC 15692 / DSM 22644 / CIP 104116 /JCM 14847 / LMG 12228 / 1C / PRS 101 / PAO1)) (UniProt Q9I4X3).
T1 sequence (whole entry): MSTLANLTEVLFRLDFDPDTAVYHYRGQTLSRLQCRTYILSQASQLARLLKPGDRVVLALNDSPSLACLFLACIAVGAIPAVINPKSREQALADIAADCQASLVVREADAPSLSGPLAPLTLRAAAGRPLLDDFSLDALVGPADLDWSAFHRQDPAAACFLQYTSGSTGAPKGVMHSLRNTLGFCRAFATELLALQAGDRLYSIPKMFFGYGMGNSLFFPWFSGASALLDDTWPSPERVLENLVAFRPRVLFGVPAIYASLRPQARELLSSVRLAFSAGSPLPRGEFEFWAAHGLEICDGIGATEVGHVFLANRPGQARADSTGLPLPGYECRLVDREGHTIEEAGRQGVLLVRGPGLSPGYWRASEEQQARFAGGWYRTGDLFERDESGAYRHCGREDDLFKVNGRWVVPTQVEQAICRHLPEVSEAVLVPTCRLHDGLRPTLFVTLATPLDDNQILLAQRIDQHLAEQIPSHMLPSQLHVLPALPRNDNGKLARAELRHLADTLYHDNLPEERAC
Briefly: Inhibition of Pseudomonas aeruginosa PAO1 GFP-fused quorum sensing pqsA measured every 15 mins up to 12 hrs by GFP reporter gene assay. A digest of the protocol: (§2)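 GFP reporter strains of P. aeruginosa PAO1 (lasB-, rhlA- or pqsA-promoter fused to unstable gfp(ASV)) grown overnight in LB at 37 °C, 200 rpm, 18 h, then diluted 1:100. Culture mixed 1:1 with compound diluted in LB from 10 mM DMSO stock (0.1% DMSO final). Fluorescence (ex 485/em 528 nm) read every 15 min at 37 °C for ≥12 h.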
Background: In a reporter assay the amount or activity of a reporter protein is the signal.

In data set [7] the test system is RAW264.7. The data set can be described thus: Anti-inflammatory activity in mouse RAW264.7 cells assessed as inhibition of LPS-induced IL-6 production by measuring […] level at 10 uM preincubated for 2 hrs followed by LPS stimulation and measured after 6 hrs by ELISA (reference value: 94.6 +/- 5.9 pg/ml). Type of data set: functional.
Data set [8] deals with T1, Anthranilate--CoA ligase (Pseudomonas aeruginosa (strain ATCC 15692 / DSM 22644 / CIP 104116 /JCM 14847 / LMG 12228 / 1C / PRS 101 / PAO1)). Briefly: Inhibition of Pseudomonas aeruginosa PAO1 GFP-fused quorum sensing pqsA at 10 uM measured every 15 mins up to 12 hrs by GFP reporter gene assay relative to control. The method, boiled down: as §2
Data set [9] has the same target. The data set can be described thus: Inhibition of Pseudomonas aeruginosa PAO1 GFP-fused quorum sensing pqsA at 5 to 100 uM measured every 15 mins up to 12 hrs by GFP reporter gene assay. A digest of the protocol:
as §2

Each structure is given as a SMILES string. The source made the active and inactive calls. The rule behind the calls is not given here.

As a reminder, the inhibition is the drop in the measured response relative to a control, in per cent.

As for `O=C(Cc1ccc(F)cc1)Nc1ccc(CC2=CC(=O)OC2=CBr)cc1`, the survival at 20 mg/kg in the data set with Mus musculus [1] was 45.5%. Moreover, the Activity in the data set with RAW264.7 [2] is 7524.7 pg/mL; in the data set with RAW264.7 [4] it was 13362.7 pg/mL; in the data set with RAW264.7 [7] it was 17 pg/mL. For the same compound, the viability at 48 h, 10 µM in [3] stood at 97%. In the data set with Mus musculus [5], the survival at 5 mg/kg turned out to be 36.5%. The inhibition entry in data set [6] was “Dose-dependent effect”; in data set [8] it was 50.3%.

For the compound `O=C(C=Cc1ccccc1)Nc1ccc(CC2=CC(=O)O/C2=C/Br)cc1`, in data set [9], the inhibition result was “inactive”. Also, the Activity amounted to 7750 pg/mL in the data set on RAW264.7 [2], 15037.3 pg/mL with RAW264.7 [4] and 19.6 pg/mL in the data set with RAW264.7 [7]. In addition, in data set [3], the viability at 48 h, 10 µM was determined as 104%. Moreover, the inhibition in [8] is 23.1%.
